# Results taken from ChEMBL document CHEMBL5058577, “EUbOPEN Chemogenomics Library 2 (Multiplex)” (2022).
# Tested on: U2OS
# Experiment: Multiplex assay against U2OS
# Type: toxicity, cell-based
# Conditions: human
# How it was run: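 Live cells were stained at seeding with Hoechst33342, BioTracker Green Microtubule Cytoskeleton Dye, MitoTracker Red and Annexin V Alexa Fluor 680. Following compound addition, they were imaged on a CQ1 microscope at 37°C and 5% CO2 and gated by CellPathfinder machine learning into Hoechst high-intensity objects or normal cells, with normal cells split into healthy, pyknosed or fragmented nuclei and pyknosed cells into mitotic or apoptotic. Tubulin, mitochondrial-mass and membrane-permeability phenotypes are per cents of healthy-nucleus cells.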
# [1] = 12 h, 1 µM, compound concentration 1 uM, replicate 1
# [2] = 12 h, 1 µM, compound concentration 1 uM, replicate 2
# [3] = 12 h, 10 µM, compound concentration 10 uM, replicate 1
# [4] = 12 h, 10 µM, compound concentration 10 uM, replicate 2
# [5] = 24 h, 1 µM, compound concentration 1 uM, replicate 1
# [6] = 24 h, 1 µM, compound concentration 1 uM, replicate 2
# [7] = 24 h, 10 µM, compound concentration 10 uM, replicate 1
# [8] = 24 h, 10 µM, compound concentration 10 uM, replicate 2
# [9] = 48 h, 1 µM, compound concentration 1 uM, replicate 1
# [10] = 48 h, 1 µM, compound concentration 1 uM, replicate 2
# [11] = 48 h, 10 µM, compound concentration 10 uM, replicate 1
# [12] = 48 h, 10 µM, compound concentration 10 uM, replicate 2
smiles,measurement,setting,value
COc1cc(NC(=O)CCN2CCC(OC(=O)Nc3ccccc3-c3ccccc3)CC2)c(Cl)cc1CNC[C@H](O)c1ccc(O)c2[nH]c(=O)ccc12 [BATEFENTEROL],Population Apoptotic (%),[1],68%
same,Population Fragmented Nuclei (%),[1],29%
same,Population Healthy Nuclei (%),[1],49%
same,Population Hoechst High Intensity Objects (%),[1],4%
same,Population Membrane Permeable-Phenotype (%),[1],5%
same,Population Mitochondria Different-Phenotype (%),[1],5%
same,Population Mitotic Cells (%),[1],31%
same,Population Normal (%),[1],95%
same,Population Pyknosed Nuclei (%),[1],21%
same,Population Tubulin-Different-Phenotype (%),[1],4%
same,Total Cell Count,[1],159
same,Population Apoptotic (%),[2],85%
same,Population Fragmented Nuclei (%),[2],14%
same,Population Healthy Nuclei (%),[2],78%
same,Population Hoechst High Intensity Objects (%),[2],1%
same,Population Membrane Permeable-Phenotype (%),[2],9%
same,Population Mitochondria Different-Phenotype (%),[2],6%
same,Population Mitotic Cells (%),[2],14%
same,Population Normal (%),[2],98%
same,Population Pyknosed Nuclei (%),[2],7%
same,Population Tubulin-Different-Phenotype (%),[2],7%
same,Total Cell Count,[2],98
same,Population Apoptotic (%),[3],72%
same,Population Fragmented Nuclei (%),[3],37%
same,Population Healthy Nuclei (%),[3],44%
same,Population Hoechst High Intensity Objects (%),[3],6%
same,Population Membrane Permeable-Phenotype (%),[3],60%
same,Population Mitochondria Different-Phenotype (%),[3],67%
same,Population Mitotic Cells (%),[3],27%
same,Population Normal (%),[3],93%
same,Population Pyknosed Nuclei (%),[3],18%
same,Population Tubulin-Different-Phenotype (%),[3],75%
same,Total Cell Count,[3],196
same,Population Apoptotic (%),[4],88%
same,Population Fragmented Nuclei (%),[4],18%
same,Population Healthy Nuclei (%),[4],59%
same,Population Hoechst High Intensity Objects (%),[4],7%
same,Population Membrane Permeable-Phenotype (%),[4],57%
same,Population Mitochondria Different-Phenotype (%),[4],95%
same,Population Mitotic Cells (%),[4],11%
same,Population Normal (%),[4],92%
same,Population Pyknosed Nuclei (%),[4],22%
same,Population Tubulin-Different-Phenotype (%),[4],97%
same,Total Cell Count,[4],82
same,Population Apoptotic (%),[5],74%
same,Population Fragmented Nuclei (%),[5],27%
same,Population Healthy Nuclei (%),[5],55%
same,Population Hoechst High Intensity Objects (%),[5],2%
same,Population Membrane Permeable-Phenotype (%),[5],9%
same,Population Mitochondria Different-Phenotype (%),[5],9%
same,Population Mitotic Cells (%),[5],25%
same,Population Normal (%),[5],97%
same,Population Pyknosed Nuclei (%),[5],17%
same,Population Tubulin-Different-Phenotype (%),[5],5%
same,Total Cell Count,[5],182
same,Population Apoptotic (%),[6],100%
same,Population Fragmented Nuclei (%),[6],12%
same,Population Healthy Nuclei (%),[6],75%
same,Population Hoechst High Intensity Objects (%),[6],1%
same,Population Membrane Permeable-Phenotype (%),[6],5%
same,Population Mitochondria Different-Phenotype (%),[6],6%
same,Population Mitotic Cells (%),[6],0%
same,Population Normal (%),[6],98%
same,Population Pyknosed Nuclei (%),[6],11%
same,Population Tubulin-Different-Phenotype (%),[6],2%
same,Total Cell Count,[6],103
same,Population Apoptotic (%),[7],79%
same,Population Fragmented Nuclei (%),[7],38%
same,Population Healthy Nuclei (%),[7],38%
same,Population Hoechst High Intensity Objects (%),[7],4%
same,Population Membrane Permeable-Phenotype (%),[7],32%
same,Population Mitochondria Different-Phenotype (%),[7],59%
same,Population Mitotic Cells (%),[7],20%
same,Population Normal (%),[7],95%
same,Population Pyknosed Nuclei (%),[7],22%
same,Population Tubulin-Different-Phenotype (%),[7],44%
same,Total Cell Count,[7],199
same,Population Apoptotic (%),[8],73%
same,Population Fragmented Nuclei (%),[8],29%
same,Population Healthy Nuclei (%),[8],42%
same,Population Hoechst High Intensity Objects (%),[8],9%
same,Population Membrane Permeable-Phenotype (%),[8],52%
same,Population Mitochondria Different-Phenotype (%),[8],91%
same,Population Mitotic Cells (%),[8],26%
same,Population Normal (%),[8],90%
same,Population Pyknosed Nuclei (%),[8],27%
same,Population Tubulin-Different-Phenotype (%),[8],91%
same,Total Cell Count,[8],93
same,Population Apoptotic (%),[9],82%
same,Population Fragmented Nuclei (%),[9],26%
same,Population Healthy Nuclei (%),[9],54%
same,Population Hoechst High Intensity Objects (%),[9],3%
same,Population Membrane Permeable-Phenotype (%),[9],3%
same,Population Mitochondria Different-Phenotype (%),[9],5%
same,Population Mitotic Cells (%),[9],17%
same,Population Normal (%),[9],96%
same,Population Pyknosed Nuclei (%),[9],19%
same,Population Tubulin-Different-Phenotype (%),[9],3%
same,Total Cell Count,[9],242
same,Population Apoptotic (%),[10],85%
same,Population Fragmented Nuclei (%),[10],17%
same,Population Healthy Nuclei (%),[10],64%
same,Population Hoechst High Intensity Objects (%),[10],4%
same,Population Mitochondria Different-Phenotype (%),[10],1%
same,Population Mitotic Cells (%),[10],14%
same,Population Normal (%),[10],95%
same,Population Pyknosed Nuclei (%),[10],17%
same,Population Tubulin-Different-Phenotype (%),[10],1%
same,Total Cell Count,[10],123
same,Population Apoptotic (%),[11],92%
same,Population Fragmented Nuclei (%),[11],41%
same,Population Healthy Nuclei (%),[11],39%
same,Population Hoechst High Intensity Objects (%),[11],6%
same,Population Membrane Permeable-Phenotype (%),[11],31%
same,Population Mitochondria Different-Phenotype (%),[11],43%
same,Population Mitotic Cells (%),[11],7%
same,Population Normal (%),[11],93%
same,Population Pyknosed Nuclei (%),[11],18%
same,Population Tubulin-Different-Phenotype (%),[11],23%
same,Total Cell Count,[11],221
same,Population Apoptotic (%),[12],94%
same,Population Fragmented Nuclei (%),[12],29%
same,Population Healthy Nuclei (%),[12],32%
same,Population Hoechst High Intensity Objects (%),[12],10%
same,Population Membrane Permeable-Phenotype (%),[12],38%
same,Population Mitochondria Different-Phenotype (%),[12],70%
same,Population Mitotic Cells (%),[12],5%
same,Population Normal (%),[12],89%
same,Population Pyknosed Nuclei (%),[12],37%
same,Population Tubulin-Different-Phenotype (%),[12],48%
same,Total Cell Count,[12],105
